Data reported in ChEMBL document CHEMBL2331168, “Anticonvulsant evaluation of aminoalkanol derivatives of 2- and 4-methylxanthone” (Bioorg Med Chem, 2013).
Active and inactive are the calls of the source.

Tests used:
[1] = Neurotoxicity in ip dosed albino mouse assessed as minimal motor impairment after 0.25 hrs by rotorod test; type: toxicity, organism-based; conditions: in vivo
Method in brief: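 TD50, with 95% confidence intervals, was the ip dose causing neurotoxicity in 50% of male albino mice. Deficit was judged on the rotorod: a 1 in. knurled rod at 6 rpm, where failure to hold on for 1 min in each of three trials counted as deficit. Read at the stated time after dosing.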

Mus musculus [2] = assay: Anticonvulsant activity in ip dosed albino mouse assessed as protection against subcutaneous pentetrazole-induced seizures after 1 hr; type: functional
Mus musculus [3] = organism: Mus musculus; assay: Protective index, ratio TD50 for albino mouse to ED50 for albino mouse by maximal electroshock-induced seizure test after 1 hr; type: functional
Method in brief: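 Protective index was calculated as mouse ip TD50 (rotorod) divided by mouse ip MES ED50, both obtained by quantitative dose-response testing at the stated post-dose time.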

Mus musculus [4] = assay: Anticonvulsant activity in ip dosed albino mouse assessed as protection against maximal electroshock-induced seizures after 1 hr; type: functional
Method in brief: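 ED50, with 95% confidence intervals, was the ip dose protecting 50% of mice in the MES test. It was measured at the stated post-dose time in male albino mice given suspensions in 0.5% methylcellulose. MES used 60 Hz, 50 mA, 0.2 s corneal stimulation, and the endpoint was abolition of hindlimb tonic extension.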

Mus musculus [5] = assay: Neurotoxicity in albino mouse assessed as minimal motor impairment at 300 mg/kg, ip after 4 hrs by rotorod test; type: toxicity, organism-based; parameters: dose 300 mg/kg, route intraperitoneal; conditions: in vivo
Method in brief: (§1)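 Male albino mice (Carworth Farms No. 1) were dosed ip with suspensions in 0.5% methylcellulose and put on a 1 in. knurled rod rotating at 6 rpm at set times after dosing. Neurotoxicity meant failure to stay on the rod for at least 1 min in each of three trials. Scored as impaired/tested.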

Mus musculus [6] = assay: Neurotoxicity in albino mouse assessed as minimal motor impairment at 100 mg/kg, ip after 4 hrs by rotorod test; type: toxicity, organism-based; parameters: dose 100 mg/kg, route intraperitoneal; conditions: in vivo; method in brief: as §1
Mus musculus [7] = assay: Neurotoxicity in albino mouse assessed as minimal motor impairment at 30 mg/kg, ip after 4 hrs by rotorod test; type: toxicity, organism-based; parameters: dose 30 mg/kg, route intraperitoneal; conditions: in vivo; method in brief: as §1
Mus musculus [8] = assay: Neurotoxicity in albino mouse assessed as minimal motor impairment at 10 mg/kg, ip after 0.5 hrs by rotorod test; type: toxicity, organism-based; parameters: dose 10 mg/kg, route intraperitoneal; conditions: in vivo; method in brief: as §1
Mus musculus [9] = assay: Neurotoxicity in albino mouse assessed as minimal motor impairment at 3 mg/kg, ip after 0.5 hrs by rotorod test; type: toxicity, organism-based; parameters: dose 3 mg/kg, route intraperitoneal; conditions: in vivo; method in brief: as §1
Mus musculus [10] = assay: Anticonvulsant activity in albino mouse assessed as protection against subcutaneous pentetrazole-induced seizures at 300 mg/kg, ip after 4 hrs; type: functional, organism-based; parameters: dose 300 mg/kg
Method in brief: (§2)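 Male albino mice (Carworth Farms No. 1) received compound ip in 0.5% methylcellulose, then pentetrazole 85 mg/kg sc in 0.9% NaCl at 0.5 or 4 h. Mice were watched for at least 30 min. Protection meant no threshold seizure, defined as a single clonic spasm lasting at least 5 s. Scored as protected/tested.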

Mus musculus [11] = assay: Anticonvulsant activity in albino mouse assessed as protection against subcutaneous pentetrazole-induced seizures at 100 mg/kg, ip after 4 hrs; type: functional, organism-based; parameters: dose 100 mg/kg; method in brief: as §2
Mus musculus [12] = assay: Anticonvulsant activity in albino mouse assessed as protection against subcutaneous pentetrazole-induced seizures at 300 mg/kg, ip after 0.5 hrs; type: functional, organism-based; parameters: dose 300 mg/kg; method in brief: as §2
Mus musculus [13] = assay: Anticonvulsant activity in albino mouse assessed as protection against subcutaneous pentetrazole-induced seizures at 30 mg/kg, ip after 4 hrs; type: functional, organism-based; parameters: dose 30 mg/kg; method in brief: as §2
Mus musculus [14] = assay: Anticonvulsant activity in albino mouse assessed as protection against subcutaneous pentetrazole-induced seizures at 100 mg/kg, ip after 0.5 hrs; type: functional, organism-based; parameters: dose 100 mg/kg; method in brief: as §2
Mus musculus [15] = assay: Anticonvulsant activity in albino mouse assessed as protection against subcutaneous pentetrazole-induced seizures at 30 mg/kg, ip after 0.5 hrs; type: functional, organism-based; parameters: dose 30 mg/kg; method in brief: as §2
Mus musculus [16] = assay: Anticonvulsant activity in albino mouse assessed as protection against maximal electroshock-induced seizures at 300 mg/kg, ip after 4 hrs; type: functional, organism-based; parameters: dose 300 mg/kg
Method in brief: (§3)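 Male albino mice (Carworth Farms No. 1) were given the compound ip as a suspension in 0.5% methylcellulose at 3–300 mg/kg. MES testing was at 0.5 and 4 h, sometimes also at 0.25 and 1 h. Current was 60 Hz, 50 mA, 0.2 s via corneal electrodes, with saline eye drops. Protection meant no hindlimb tonic extension, scored as protected/tested.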

Mus musculus [17] = assay: Anticonvulsant activity in albino mouse assessed as protection against maximal electroshock-induced seizures at 100 mg/kg, ip after 4 hrs; type: functional, organism-based; parameters: dose 100 mg/kg; method in brief: as §3
Mus musculus [18] = assay: Anticonvulsant activity in albino mouse assessed as protection against maximal electroshock-induced seizures at 30 mg/kg, ip after 4 hrs; type: functional, organism-based; parameters: dose 30 mg/kg; method in brief: as §3
Mus musculus [19] = assay: Anticonvulsant activity in albino mouse assessed as protection against maximal electroshock-induced seizures at 3 mg/kg, ip after 0.5 hrs; type: functional, organism-based; parameters: dose 3 mg/kg; method in brief: as §3
Mus musculus [20] = assay: Anticonvulsant activity in albino mouse assessed as protection against maximal electroshock-induced seizures at 300 mg/kg, ip after 0.5 hrs; type: functional, organism-based; parameters: dose 300 mg/kg; method in brief: as §3
Mus musculus [21] = assay: Anticonvulsant activity in albino mouse assessed as protection against maximal electroshock-induced seizures at 100 mg/kg, ip after 0.5 hrs; type: functional, organism-based; parameters: dose 100 mg/kg; method in brief: as §3
Mus musculus [22] = assay: Anticonvulsant activity in albino mouse assessed as protection against maximal electroshock-induced seizures at 30 mg/kg, ip after 0.5 hrs; type: functional, organism-based; parameters: dose 30 mg/kg; method in brief: as §3
Mus musculus [23] = assay: Neurotoxicity in albino mouse assessed as minimal motor impairment at 30 mg/kg, ip after 0.5 hrs by rotorod test; type: toxicity, organism-based; parameters: dose 30 mg/kg, route intraperitoneal; conditions: in vivo; method in brief: as §1
Rattus norvegicus [24] = assay: Neurotoxicity in Sprague-Dawley rat assessed as minimal motor impairment at 30 mg/kg, po after 1 hr by rotorod test; conditions: in vivo
Rattus norvegicus [25] = assay: Neurotoxicity in Sprague-Dawley rat assessed as minimal motor impairment at 30 mg/kg, po after 4 hrs by rotorod test; conditions: in vivo
Rattus norvegicus [26] = assay: Neurotoxicity in Sprague-Dawley rat assessed as minimal motor impairment at 30 mg/kg, po after 2 hrs by rotorod test; conditions: in vivo
Rattus norvegicus [27] = assay: Neurotoxicity in Sprague-Dawley rat assessed as minimal motor impairment at 30 mg/kg, po after 0.5 hrs by rotorod test; conditions: in vivo
Rattus norvegicus [28] = assay: Neurotoxicity in Sprague-Dawley rat assessed as minimal motor impairment at 30 mg/kg, po after 0.25 hrs by rotorod test; conditions: in vivo

With `CC[C@@H](CO)NCc1ccc2oc3cc(OC)ccc3c(=O)c2c1` the TD50 at 0.25 h [1] was greater than 400 mg/kg, the ED50 (Mus musculus [2]) was greater than 200 mg/kg and the “Ratio TD50/ED50” value (Mus musculus [3]) was greater than 8.41. The ED50 (Mus musculus [4]) was 47.6 mg/kg, the Activity (Mus musculus [5]) was “Toxic” and the Activity (Mus musculus [6]) was “Non-toxic”. The Activity (Mus musculus [7]) was “Non-toxic”, the Activity (Mus musculus [8]) was “Non-toxic” and the Activity (Mus musculus [9]) was “Non-toxic”. The Activity (Mus musculus [10]) was “inactive”, the Activity (Mus musculus [11]) was “inactive” and the Activity (Mus musculus [12]) was “inactive”. The Activity (Mus musculus [13]) was “inactive”, the Activity (Mus musculus [14]) was “inactive” and the Activity (Mus musculus [15]) was “inactive”. For the same compound, the Activity (Mus musculus [16]) was “Active”, the Activity (Mus musculus [17]) was “Active” and the Activity (Mus musculus [18]) was “inactive”. For the same compound, the Activity (Mus musculus [19]) was “inactive”, the Activity (Mus musculus [20]) was “Active” and the Activity (Mus musculus [21]) was “Active”. For the same compound, the Activity (Mus musculus [22]) was “Active”, the Activity (Mus musculus [23]) was “Non-toxic” and the Activity (Rattus norvegicus [24]) was “Non-toxic”. For the same compound, the Activity (Rattus norvegicus [25]) was “Non-toxic”, the Activity (Rattus norvegicus [26]) was “Non-toxic” and the Activity (Rattus norvegicus [27]) was “Non-toxic”. The Activity (Rattus norvegicus [28]) was “Non-toxic”.
